Source: PubChem BioAssay (several laboratories)
In the library only some 4.7% were active in any assay of this set; here they are far more common.
MrgX1 agonist = agonists of human MrgX1 receptor, primary screen, HEK293 cells, Fluo-4 calcium flux. hit rate 0.44% among 310,000. Fluo-4 calcium fluorescence, agonist mode; hits give high values. AID 588627, 2011. B-score at 10 µM;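 active = calcium response B-score plate-corrected fluorescence ratio at least 3 library SD, with starting fluorescence B-score inside 5 SD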
Target sequence (Q96LB2 whole entry, looked up): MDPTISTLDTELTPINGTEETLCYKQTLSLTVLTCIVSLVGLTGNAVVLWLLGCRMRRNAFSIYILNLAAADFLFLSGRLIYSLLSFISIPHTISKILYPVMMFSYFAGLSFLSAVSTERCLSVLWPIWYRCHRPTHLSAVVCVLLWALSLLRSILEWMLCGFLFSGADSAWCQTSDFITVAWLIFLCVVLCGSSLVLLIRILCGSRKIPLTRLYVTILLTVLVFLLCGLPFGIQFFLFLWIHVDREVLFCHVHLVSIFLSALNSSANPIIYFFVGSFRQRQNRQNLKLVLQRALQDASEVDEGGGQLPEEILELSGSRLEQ
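Material: HEK293 cells stably expressing human MrgX1 receptor | Quantity: 15,000 cells per well | Times: Cells plated overnight, dye loaded 0.5 h 37 °C, 0.5 h room temperature | Measured by: Kinetic Fluo-4 NW fluorescence of intracellular calcium | Control set: Positive and negative controls per plate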
Cl transport mod = KCC2 cotransporter modulators, thallium flux, primary screen, cell-based, HEK293 KCC2, FluoZin-2 fluorescence, MLSMR; Solute carrier family 12 member 5 (Homo sapiens), Q9H2X9; hit rate 2.2% among 190,000; KCC2 cells, thallium flux FluoZin-2 fluorescence; B-score of Tl+ flux slope (higher = more flux/activation; lower = inhibition) at 10 µM;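 active = thallium flux slope and its plate-corrected score both differing from the plate sample mean at a set confidence after two filtering rounds, in either direction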;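 note: slope of fluorescence scaled to starting intensity during 10 to 20 s after thallium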
RGS4 act = RGS4 potentiators or activators, primary screen, cell-based, HEK293 M3R inducible RGS4, calcium flux | B-score at 10 µM | carbachol calcium flux Fluo4; hits give low values | hit rate 0.92% among 310,000;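 active = B-score of the integrated calcium signal more than 4 SD below the library mean, with starting fluorescence not abnormally high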;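 note: negative B-score means reduced calcium response which marks RGS4 activation or potentiation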
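Assay system: HEK293 FlpIn-TREx cells, stable M3R, doxycycline-inducible RGS4 / Probe or stimulus: carbachol, ECmax concentration / Times: overnight RGS4 induction, 30 min dye load 37 °C, 20 min compound RT / Signal: kinetic calcium fluorescence imaging with Fluo4-AM dye, 2 µM / Measure: Agonist-evoked peak-minus-minimum fluorescence over baseline, integrated ratio, B score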
RGS4 inh = RGS4 inhibitors, primary screen, cell-based, HEK293 M3R inducible RGS4, calcium flux; Regulator of G-protein signaling 4 (Homo sapiens), P49798; Fluo-4 calcium flux; hits give high values; triggered by carbachol at its EC20; B-score at 10 µM; hit rate 0.45% among 310,000;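 active = B-score, a plate-corrected calcium signal, over three deviations above library mean, with baseline fluorescence within five deviations of library mean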;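 note: RGS4 expression induced by doxycycline in cells with stable M3 receptor; B-score is computed from the integrated fluorescence ratio over baseline after carbachol; higher B-score means a larger calcium signal and so more RGS4 inhibition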
Target sequence (P49798 whole entry, looked up): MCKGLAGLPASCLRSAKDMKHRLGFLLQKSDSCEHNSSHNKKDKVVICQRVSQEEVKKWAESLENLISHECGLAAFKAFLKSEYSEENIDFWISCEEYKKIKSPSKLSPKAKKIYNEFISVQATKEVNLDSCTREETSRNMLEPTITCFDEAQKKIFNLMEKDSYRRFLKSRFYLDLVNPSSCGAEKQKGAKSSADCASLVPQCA
MrgX1 PAM = positive allosteric modulators of MrgX1, primary screen, HEK293 cells, Fluo-4 calcium flux; FDSS; hits give high values; B-score at 10 µM; AID 588675, 2011; Mas-related G-protein coupled receptor member X1 (Homo sapiens), Q96LB2; hit rate 0.63% among 310,000;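 active = plate-corrected calcium response at least 3 library SD above typical, normal starting fluorescence, not activating the receptor alone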;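 note: compound read alongside a low EC10 to EC30 dose of BAM8-22 agonist; peak minus trough fluorescence over baseline measured at the second addition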
MrgX1 antag = antagonists of human MrgX1 receptor, primary screen, HEK293 cells, Fluo-4 calcium flux; Mas-related G-protein coupled receptor member X1 (Homo sapiens), Q96LB2; BAM8-22 antagonism; hits give low values; B-score at 10 µM; hit rate 1.3% among 310,000;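 active = calcium-response B-score plate-corrected more than 3 library SD below zero, starting fluorescence within 5 deviations, no agonist response on first addition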;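 note: peak minus trough fluorescence over baseline after final BAM8-22 challenge near maximal dose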
Numbers without * were called inactive; i = inactive; · = no result given.

SMILES	MrgX1 agonist	Cl transport mod	RGS4 act	RGS4 inh	MrgX1 PAM	MrgX1 antag
N#CCC(=O)NNC(=S)NC(=O)C(c1ccccc1)c1ccccc1	i	-2.07	i	i	i	i
Cc1ccnc(N2C(=O)c3cccc4c([N+](=O)[O-])ccc(c34)C2=O)c1	i	·	i	i	i	-5.17*
Cc1cc2cccc(C)c2nc1SCC(=O)NNC(=O)c1ccco1	i	2.49	i	i	11.8*	i
O=c1c2cc(F)ccc2[nH]c(=S)n1CCCN1CCOCC1	i	6.44*	i	i	i	i
COc1cccc(C(=O)C2CCCN(Cc3cccc(OCCO)c3)C2)c1 (centres undefined)	i	·	i	i	i	i
CC(C)CC(=O)NC(C)C(c1cccs1)N1CCOCC1 (centres undefined)	i	-0.0204	i	i	i	i
COc1ccc(-c2nnc(Nc3nc4c(OC)cccc4s3)o2)c(OC)c1	i	84.8*	i	i	i	i
COc1ccc(OC)c(CNc2ncc(-c3cccc([N+](=O)[O-])c3)n2C)c1	i	·	-7.04*	i	i	i
O=C(NC1CCCCC1)C1CCCN1S(=O)(=O)c1ccc(F)cc1 (centres undefined)	i	·	i	i	i	i
Cc1cc[n+](-c2[nH]c(=O)sc2/C=N/NC([S-])=Nc2ccccc2)cc1	i	0.113	i	i	i	i
CCNC(=S)Nc1nc2c(cc1C(=O)OCC)CCCC2	i	40.6*	i	i	i	i
CCCC(=O)N1CCN(c2ccc([N+](=O)[O-])c(NC(C)c3ccccc3)c2)CC1 (centres undefined)	i	-4.57*	i	i	i	i
CC1CCN(C(=S)Nc2ccc(F)cc2)CC1	i	-0.209	i	i	i	i
COc1ccc(N=C2S/C(=C\c3ccc(Cl)c([N+](=O)[O-])c3)C(=O)N2CCN(C)C)cc1	i	·	i	13*	i	i
Cc1ccccc1NC1=C(Cl)C(=O)N(C2CCCCC2)C1=O	i	-0.24	i	i	i	i
COc1ccc(NC(=O)NCCCCc2ccccc2)cc1	i	·	i	i	i	i
OC(c1cccs1)(c1cccs1)C1C[N+]2(CF)CCC1CC2 (centres undefined)	i	·	-8.38*	i	i	i
Cc1ccc(C(C)NC(=O)c2cc3cc(Br)ccc3oc2=N)cc1 (centres undefined)	i	·	-9.15*	i	i	i
C#CCSc1ncc(-c2ccccc2)cn1	i	-0.512	i	i	i	-7.5*
CS(=O)(=O)c1ccc(Cl)c(NC(=O)c2cc(=O)[nH]c3ccc(S(=O)(=O)N4CCOCC4)cc23)c1	i	·	i	i	i	i
Cc1ccc(NC(=O)CN(C)C(=O)COC(=O)CNS(=O)(=O)c2ccc(Br)cc2Cl)cc1	58.7*	·	i	i	i	i
Cc1ccccc1CN1CCC(n2nccc2NC(=O)CCOc2ccccc2)CC1	i	·	i	i	i	i
Cc1cccn2c(=O)c3cc(C(=O)NCCc4ccccc4)c(=N)n(Cc4ccco4)c3nc12	i	·	-8.64*	i	i	i
CSc1nc(-c2ccco2)cc(C(F)(F)F)c1C#N	i	0.863	i	i	i	i
C=CCc1cccc(/C=N/NC(=O)c2ccc3nc[nH]c3c2)c1O	i	·	i	i	i	i
SMILES	MrgX1 agonist	Cl transport mod	RGS4 act	RGS4 inh	MrgX1 PAM	MrgX1 antag
Cc1cc(C(=O)N/N=C/C=C/c2ccc(Br)cc2)n[nH]1	i	·	i	i	i	-5.6*
COc1cc(NC(=O)C(C)C)ccc1NC(=O)c1ccco1	i	·	i	i	i	i
COc1cccc(CN(C)C(=O)c2ccccc2Sc2ccccc2C#N)c1OC	i	·	i	i	i	i
COc1ccccc1NC(=O)COC(=O)Cc1c[nH]c2ccccc12	i	-2.47	i	i	i	i
CC(C)C(O)(C#CCN1CCCCC1)c1ccccc1 (centres undefined)	i	-1.15	-7.19*	i	i	i
Cc1cccc2sc(NC(=O)C3CCN(S(=O)(=O)c4cc([N+](=O)[O-])ccc4Cl)CC3)nc12	i	-0.285	i	i	i	-6.8*
CCCCCN1C(=O)/C(=C/c2c(N3CCc4ccccc4C3)nc3ccccn3c2=O)SC1=S	i	·	i	i	i	-8.67*
Cc1ccccc1OCCNc1cc(N2CCN(CCO)CC2)ccc1[N+](=O)[O-]	i	-1.24	i	i	i	i
COc1ccc(-c2c[n+]3c(n2-c2ccccc2)SCC3)cc1	i	0.288	-8.46*	i	i	i
Cc1c(-n2cc(C(=O)c3cc(F)ccc3O)cc(C#N)c2=O)c(=O)n(-c2ccccc2)n1C	i	-0.947	i	i	6.67*	i
Cn1nc(-c2ccc(Cl)cc2)nc2c(=O)n(C)c(=O)nc1-2	i	-0.827	i	i	i	-4.65*
Cc1ccsc1C(C(=O)NCc1ccccc1)N(C(=O)c1csnn1)c1ccccc1 (centres undefined)	i	·	i	i	i	i
CC(=O)Nc1ccc(NC(=O)C(C)OC(=O)CSc2ccc(Br)cc2C)cc1 (centres undefined)	i	·	i	i	i	i
CCn1nc(C(=O)NC2=NCCS2)c2ccccc2c1=O	i	0.21	·	·	i	i
Cc1ccc(C(=O)CCC2CCCC2=O)cc1 (centres undefined)	i	1.26	i	i	i	i
COc1ccc(C(=O)NCC(=O)N/N=C(\C)Cc2ccccc2)cc1	i	·	i	i	7.02*	i
O=C(N/N=C/c1cc([N+](=O)[O-])ccc1O)C1CC1	i	-1.02	i	i	i	i
Cc1ccc(S(=O)(=O)Nc2cccc3ncccc23)s1	i	52.1*	i	i	i	i
CCN(CC)CCCNC(=O)CSc1c2c(nc3cc(Cl)ccc13)CCCC2	i	0.0491	-7.23*	i	i	i
COC(=O)c1ccc(Oc2ccc(C(C)(C)C)cc2)c([N+](=O)[O-])c1	i	0.883	i	i	i	i
